From PubChem
CXCR6 inh: blocks human CXCR6 beta-arrestin recruitment; inhibition, % at 20 µM; O00574; CHO-K1 PathHunter CXCR6 beta-arrestin, luminescence; AID 602244; 0.36% of 360,000 active; in the data active means inhibition above about 34%, passing the limit was not always enough;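 further: antagonist mode with CXCL16 agonist at 10 nM final; 0% = 10 nM CXCL16 with DMSO and 100% = unstimulated wells without agonist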
EBI2 antag: EBI2 (human) antagonism. inhibition, % at 5 µM. EBI2 beta-arrestin recruitment, luminescence, 7a,25-OHC stimulated. P32249. 0.81% of 360,000 active; in the data active means inhibition above about 38%;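 further: enzyme fragment complementation signal reports receptor beta-arrestin coupling in cells; 0% = agonist plus DMSO wells and 100% = wells without agonist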
CCR6 antagonist: blocks CCL20-driven beta-arrestin recruitment at human CCR6 | CHO-K1 CCR6 PathHunter beta-arrestin, luminescence, CCL20-stimulated | inhibition, % at 20 µM | 0.49% of 340,000 active;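 active means compounds whose inhibition of the agonist-driven luminescence signal at 20 µM reaches about 50%, limit read from the data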;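 further: cells stimulated with CCL20 at 14 nM final; plate controls were DMSO with CCL20 for no effect and DMSO without agonist for full effect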
APJ antag: blocks the human apelin receptor APJ. inhibition, % at 20 µM. P35414. CHO-K1 APJ beta-arrestin complementation, luminescence. 0.32% of 330,000 active;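 active means inhibition above about 40% at 20 µM, limit read from the data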;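 further: cells challenged with 10 nM apelin-13 agonist together with compound; plate controls were apelin-13 plus DMSO wells for no effect and DMSO wells lacking apelin-13 for full effect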
Target sequence (P35414 whole entry, looked up): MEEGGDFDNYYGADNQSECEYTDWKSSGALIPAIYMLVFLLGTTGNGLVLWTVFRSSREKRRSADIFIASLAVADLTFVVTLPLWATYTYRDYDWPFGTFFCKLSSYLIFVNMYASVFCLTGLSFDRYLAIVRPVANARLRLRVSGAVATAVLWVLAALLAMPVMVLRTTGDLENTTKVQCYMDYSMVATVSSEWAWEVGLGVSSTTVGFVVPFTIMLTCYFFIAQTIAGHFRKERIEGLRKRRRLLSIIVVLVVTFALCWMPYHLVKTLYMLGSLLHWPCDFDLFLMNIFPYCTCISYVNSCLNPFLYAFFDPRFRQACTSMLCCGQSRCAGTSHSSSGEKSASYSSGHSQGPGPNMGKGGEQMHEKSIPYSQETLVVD
APJ agonist: agonists of human APJ apelin receptor | P35414 | CHO-K1 APJ PathHunter beta-arrestin, luminescence; 0% DMSO wells, 100% apelin | activation, % at 20 µM | 0.11% of 330,000 active;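 active means activation more than six SD over the plate average, tested at 20 µM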;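 further: 0% = DMSO alone and 100% = apelin-13 at 10 nM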
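system = engineered CHO-K1 APJ arrestin reporter cells | input = 1000 cells per well | timing = overnight seeding, 90 min compound at 25 °C, 1 h detection | measured by = enzyme-fragment complementation luminescence | read-out = beta-arrestin recruitment to APJ as agonist activity, luminescent signal | control set = negative DMSO alone, positive Apelin-13 at 10 nM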
APJ ag confirm: confirmation of human APJ apelin receptor agonists | CHO-K1 APJ PathHunter beta-arrestin, luminescence | 10% of 310 active | shares compounds with APJ agonist | activation, % at 20 µM;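 active means activation above 40%, taking the highest of four retests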;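 further: plate controls were DMSO wells for no effect and apelin-13 at 10 nM for full effect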
* marks the source's active call; other numbers are inactive results; . = not tested or not shown. In the library only some 1.5% were active in any assay of this set; here they are far more common.

SMILES	CXCR6 inh	EBI2 antag	CCR6 antagonist	APJ antag	APJ agonist	APJ ag confirm
C=C1CCN([C@@H](CC(C)C)C(=O)O)S(=O)(=O)c2ccccc21	-2	-6	-5	3	45*	28
CCCCCCc1cc2cc(C(=O)Nc3ccccc3)c(=O)oc2cc1O	-70	-33	-99	-39	11*	43*
COc1ccc(S(=O)(=O)NC2CC2)cc1-n1cnnn1	-5	-6	7	-26	14*	8
Cn1ncc2c(O/N=C(\N)c3ccc(C(C)(C)C)cc3)ncnc21	-34	2	-32	-65	27*	62*
CCOC(=O)[C@H]1[C@H]2COc3ccc(C)cc3[C@@H]2N2C(=O)[C@@H](CO)NC(=O)[C@@]12C	-2	-14	8	-8	-3	.
CCCCC1=CC2=CC(=O)C(C)(OC(=O)CC)C(=O)C2=CN1c1ccccc1 (configuration not stated)	-10	1	4	-39	75*	14
O=C1c2ccccc2C(=O)N1CCc1ccccn1	4	-4	3	7	-4	.
O=C(NC(=S)Nc1ccc(Oc2ccccc2)cc1)c1ccc(Cl)cc1	28	-7	46	16	0	.
N#CC1=C(c2ccccc2)/C(=C/c2ccccc2)OC1=O	35	5	64*	-18	17*	12
COc1ccc(C=NNc2nc3ccccc3s2)cc1	-4	-2	-16	.	.	.
Cc1c(C(=O)Nc2cccc(C(F)(F)F)c2)oc2ccc(S(=O)(=O)N3CCOCC3)cc12	-6	-26	-17	-18	21*	17
O=C(C1CC1)N1N=C(c2ccc(Cl)cc2)CC1(O)C(F)(F)F (configuration not stated)	3	-2	12	3	-1	.
Oc1ccc(F)c2cccnc12	28	4	38	-17	-2	.
CN(C)c1ccc2nc3ccc(=O)cc-3sc2c1	-1	-4	.	.	.	.
CCOC(=O)c1c(C)n(S(=O)(=O)c2ccc(C)cc2)c2ccc(O)c(C(=O)O)c12	3	-1	3	31	-3	.
CC1=C(c2ccc(C)cc2)[N+](=O)C(C)(C)N1[O-]	0	-9	3	-126	10*	24
CCOC(=O)c1sc(NC(=O)CN2C(=O)NC3(CC(C)CC(C)(C)C3)C2=O)cc1C (configuration not stated)	4	2	-15	5	38*	4
Nn1c(SCC(=O)NC2CCS(=O)(=O)C2)nc2scc(-c3ccccc3)c2c1=O (configuration not stated)	3	7	3	-2	-3	.
Cc1cccc(C)c1OCC(=O)NCC1COc2ccccc2O1 (configuration not stated)	6	-1	15	12	-2	.
N/C(Cc1ccc(Cl)c(Cl)c1)=N\OC(=O)c1cccs1	-19	-22	-25	-47	19*	40*
O=C(Nc1ccc(C(F)(F)F)cc1)C1=NN(C2CCS(=O)(=O)C2)C(=O)CC1 (configuration not stated)	0	3	7	4	-2	.
CCOC(=O)N1CCN(C(=O)c2ccc(Cn3c(=S)[nH]c4cc5c(cc4c3=O)OCO5)cc2)CC1	4	-29	-10	-16	23*	15
CC[n+]1c(/C=C/N(C)c2ccccc2)n(-c2ccccc2)c2ccc(-c3nc4ccccc4s3)cc21	14	21	22	9	26*	-2
N/C(=N\OC(=O)c1ccc(Br)cc1)c1ccncc1	-13	-11	-14	-24	12*	26
COc1ccc(/C(N)=N/OC(=O)c2ccc(OC)c([N+](=O)[O-])c2)cc1OC	-4	-1	-10	-72	18*	34
SMILES	CXCR6 inh	EBI2 antag	CCR6 antagonist	APJ antag	APJ agonist	APJ ag confirm
Cc1cc(C)cc(N(CC(=O)Nc2ccc(Br)cc2)S(=O)(=O)c2c(C)[nH]c(=O)[nH]c2=O)c1	-3	4	12	31	-4	.
CCCN1C(=O)c2ccc(C(=O)Nc3cc(C)on3)cc2C1=O	4	-9	-12	-15	-6	.
Cc1cc(=O)n2nc(N3CCC(C(=O)NCC(C)c4ccccc4)CC3)sc2n1 (configuration not stated)	-8	-8	-8	-9	8	.
COc1ccc(/C=N/N2C(=O)CSC2=S)cc1	-8	-9	9	-10	9	.
C=CCn1c(SCCC)nc(O)cc1=O	-6	-11	1	-2	34*	4
CN(c1ccccc1)S(=O)(=O)c1cccc(NC(=O)c2cc(=O)c3ccccc3o2)c1	2	-13	-13	-10	12*	5
CCOC(=O)c1c(S(=O)(=O)NCC(=O)Nc2ccc(OC)cc2)c(C)n(C)c1C	4	2	-12	3	-2	.
COc1ccc(-c2nn(-c3ccccc3)cc2/C=N/N2C(=O)CSC2=S)cc1	-12	-10	-9	-62	18*	22
Cc1cccc(S(=O)(=O)c2c(N)n(/N=C/c3ccccc3)c3nc4ccccc4nc23)c1	-5	17	7	9	1	.
Cc1cc(C(=O)CN2C(=O)C(=O)N(CCC3=CCCCC3)C2=O)c(C)n1C	3	4	-1	3	-4	.
COc1ccc2noc3c2c1C(=O)c1ccccc1-3	-2	-21	-4	-35	21*	28
COc1ccc([N+](=O)[O-])cc1C(=O)Nc1ccc(Cc2ccncc2)cc1	-2	6	7	8	16*	12
CCCCNc1c(-c2ccc(OC)c(SC3CCCCC3)c2)nc2ccc(C)cn12	23	-22	25	4	18*	30
O=C(NCc1ccccc1F)c1ccc2c(c1)OCCO2	4	0	9	2	-1	.
CCCc1cc(C(=O)Nc2sc3c(c2C(=O)OCC)CCCC3)no1	-3	7	-2	16	68*	1
Cc1cccc(NC(=S)NC(=O)CCc2ccccc2)c1	-19	15	-35	-82	19*	25
COC(=O)c1ccc(/C=C/C(=O)OCC(=O)Nc2sccc2C(N)=O)cc1	2	-20	-9	-9	31*	47*
Oc1ccc(N=Nc2ccc3c(c2)OCCO3)c(O)c1	25	6	39	12	-4	.
Cc1cc(C)cc(S(=O)(=O)c2cn(C)c3cc(N4CCN(C)CC4)c(F)cc3c2=O)c1	6	-5	6	14	38*	21
O=C(NCc1cccc(C(F)(F)F)c1)c1csc(COCCO)n1	5	-11	.	.	.	.
CC(=O)N1CCN(C(=O)COC(=O)c2ccc(S(C)(=O)=O)cc2)CC1	-11	-11	15	5	2	.
CCN(CC(=O)Nc1ccc(NC(C)=O)cc1)C(=O)c1oc2c(ccc3ccccc32)c1C	-14	-11	-19	-15	22*	11
